Our source for the IC50, Activity and inhibition values is ChEMBL document CHEMBL2396631, “(+)-Altholactone exhibits broad spectrum immune modulating activity by inhibiting the activation of pro-inflammatory cytokines in RAW 264.7 cell lines” (Bioorg Med Chem, 2013).

The nature of data set [1]: Inhibition of LPS-induced NF-kappaB activation in mouse RAW264.7 cells after 18 hrs by luciferase assay. The format is cell-based. The conditions noted are these: RAW264.7, 18 h. Summed up:
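RAW264.7 cells stably carrying an NF-κB luciferase reporter plated at 5 × 10⁴ per well and allowed 24 h recovery. Then treated with compound plus LPS 100 ng/mL for 18 h. Lysates read after adding luciferase assay reagent. IC50 given as mean ± SE, n = 3.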

The test system of data set [2] is RAW264.7. Nature of the data set: Cytotoxicity against mouse RAW264.7 cells after 18 hrs by MTT assay. The format is cell-based. The conditions noted are these: RAW264.7, 18 h. Summed up:
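Murine macrophage RAW264.7 cells exposed to compound about 18 h, tested at 6.25–100 µM from DMSO stock. MTT added for 2 h, formazan dissolved in DMSO and read at 570 nm. IC50 given as mean ± SE, n = 3.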

The test system of data set [3] is PC-3. The experiment in a line: Cytotoxicity against human PC3 cells up to 100 uM after 20 hrs by MTT assay. The conditions noted are these: pc-3, 20 h. The data set is classed as cell-based. Summed up:
(§1)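 Non-tumorigenic MCF-10A and tumorigenic MCF-7, MDA-MB-231, PC3 and LNCaP cells grown in 96-well plates in their own growth media. Treated with 6.25, 12.5, 25, 50 or 100 µM compound from DMSO stock for 20 h, then MTT added for 2 h. Formazan dissolved in DMSO and absorbance read at 570 nm.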

Data set [4] has as its system LNCaP. Nature of the data set: Cytotoxicity against human LNCAP cells up to 100 uM after 20 hrs by MTT assay. The data set is classed as cell-based. The procedure, abridged: as §1
Data set [5] concerns MCF7. The experiment in a line: Cytotoxicity against human MCF7 cells up to 100 uM after 20 hrs by MTT assay. The format is cell-based. The note with it: mcf7, 20 h. The procedure, abridged: as §1
The subject of data set [6] is MDA-MB-231. The experiment in a line: Cytotoxicity against human MDA-MB-231 cells up to 100 uM after 20 hrs by MTT assay. The format is cell-based. The note with it: mda-mb-231, 20 h. Summed up: as §1
For data set [7], the system named is MCF-10A. The experiment in a line: Cytotoxicity against human MCF10A cells up to 100 uM after 20 hrs by MTT assay. The data set is classed as cell-based. Summed up: as §1
Data set [8] concerns RAW264.7. The experiment in a line: Antiinflammatory activity in mouse RAW264.7 cells assessed as reduction of LPS-induced IFN-beta mRNA expression by quantitative real-time PCR analysis. The data set is classed as functional, cell-based. Summed up:
(§2)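 Cells treated with compound (0.7–12.5 µM) plus LPS 100 ng/mL. Total RNA analysed by SYBR Green real-time qPCR, with each gene normalised to GAPDH. Mean ± SD of three independent experiments; one-way ANOVA, p < 0.05 taken as significant.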

Data set [9] deals with RAW264.7. The experiment in a line: Antiinflammatory activity in mouse RAW264.7 cells assessed as reduction of LPS-induced IL-6 mRNA expression by quantitative real-time PCR analysis. The format is functional, cell-based. The procedure, abridged:
as §2

Data set [10] has as its system RAW264.7. The experiment in a line: Antiinflammatory activity in mouse RAW264.7 cells assessed as reduction of LPS-induced G-CSF mRNA expression by quantitative real-time PCR analysis. The format is functional, cell-based. Summed up: as §2
Data set [11] deals with RAW264.7. Nature of the data set: Antiinflammatory activity in mouse RAW264.7 cells assessed as reduction of LPS-induced MCP1 mRNA expression by quantitative real-time PCR analysis. The data set is classed as functional, cell-based. The procedure, abridged:
as §2

The subject of data set [12] is RAW264.7. Nature of the data set: Antiinflammatory activity in mouse RAW264.7 cells assessed as reduction of LPS-induced IL-1beta mRNA expression by quantitative real-time PCR analysis. The format is functional, cell-based. Summed up: as §2
Data set [13] deals with RAW264.7. The experiment in a line: Antiinflammatory activity in mouse RAW264.7 cells assessed as reduction of LPS-induced IP-10 mRNA expression by quantitative real-time PCR analysis. The data set is classed as functional, cell-based. The procedure, abridged:
as §2

Data set [14] has as its system RAW264.7. The experiment in a line: Antiinflammatory activity in mouse RAW264.7 cells assessed as reduction of LPS-induced COX2 mRNA expression by quantitative real-time PCR analysis. The data set is classed as functional, cell-based. Summed up: as §2
In data set [15] the test system is RAW264.7. Nature of the data set: Antiinflammatory activity in mouse RAW264.7 cells assessed as reduction of LPS-induced iNOS mRNA expression by quantitative real-time PCR analysis. The format is functional, cell-based. The procedure, abridged:
as §2

The test system of data set [16] is RAW264.7. Nature of the data set: Antiinflammatory activity in mouse RAW264.7 cells assessed as reduction of LPS-induced COX2 expression at 5 uM after 4 hrs by Western blot analysis. The data set is classed as functional, cell-based. The procedure, abridged: (§3)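 Near-confluent cells treated with rising compound concentrations (1.5–12.0 µM) plus LPS for 4 h at 37 °C. Lysed directly in SDS loading buffer, sonicated, heated, run on 4–15% gels, then transferred. Probed for phospho-IκBα, IκBα, iNOS and COX-2, with β-actin as the loading reference; HRP secondaries used.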

Data set [17] concerns RAW264.7. The experiment in a line: Antiinflammatory activity in mouse RAW264.7 cells assessed as reduction of LPS-induced iNOS expression at 5 uM after 4 hrs by Western blot analysis. The format is functional, cell-based. The procedure, abridged:
as §3

Data set [18] relates to RAW264.7. Nature of the data set: Inhibition of LPS-induced NF-kappaB activation in mouse RAW264.7 cells assessed as reduction of IkappaBalpha phosphorylation at 1.5 to 12 uM after 4 hrs by Western blot analysis. The format is cell-based. The procedure, abridged: as §3
Data set [19] concerns RAW264.7. Nature of the data set: Antiinflammatory activity in mouse RAW264.7 cells assessed as inhibition of LPS-induced nitric oxide production after 24 hrs by Griess assay. The data set is classed as functional, cell-based. The conditions noted are these: RAW264.7, 24 h. Summed up: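 Cells plated in RPMI1640, 24 h at 37 °C; medium changed, then compound plus E. coli 055:B5 LPS added. Supernatant mixed with Griess reagent (sulfanilamide/naphthylethylenediamine in H3PO4), 30 min at room temperature in the dark. IC50 given as mean ± SE, n = 3.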

Active and inactive are the calls of the source. The calls are words filed in the database; no cut-off is given here.

As for `CC(=O)O[C@H]1[C@@H]2OC(=O)C=C[C@@H]2O[C@@H]1c1ccccc1` [(+)-3-O-ACETYLALTHOLACTONE], the IC50 in data set [1] amounted to 34.3 µM; in data set [2], 36.1 µM.

On to `O=C1C=C[C@@H]2O[C@H](c3ccccc3)[C@@H](O)[C@@H]2O1` [ALTHOLACTONE], for which the Activity entry in data set [3], in [4], in data set [5], in [6] and in [7] was “Non-toxic” each time. For the same compound, the IC50 in data set [8] came to 800 nM; in [9] it was 900 nM; in data set [10], 4 µM; in data set [11], 4 µM; in data set [12], 3000 nM; in [13], 5 µM. In addition, the IC50 in data set [14] worked out at 3000 nM; in data set [15], 2000 nM; in data set [1], 6.7 µM; in data set [19] it was 800 nM; in [2], 43.4 µM. Also, the inhibition result in data set [16], in data set [17] and in data set [18] was “Active” each time.

Consider `O=C1C=CC[C@H](/C=C/c2ccccc2)O1` [GONIOTHALAMIN], for which the concentration for half-maximal inhibition (IC50) turned out to be 27.4 µM in data set [1] and 34.2 µM in [2].
